Laboratory results published in ChEMBL document CHEMBL1136495, “Synthesis of new 3-arylisoquinolinamines: effect on topoisomerase I inhibition and cytotoxicity” (Bioorg Med Chem Lett, 2003).

Tests used:
A549 = assay: Cytotoxic activity against A 549 human lung tumor cell line, using sulforhodamine B (SRB) assay.; type: functional, cell-based
Procedure, shortened: (§1)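 In vitro sulforhodamine B (SRB) staining assay on human tumor cell lines. Values are reported as IC50 for cytotoxicity.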

SK-MEL-2 = assay: Cytotoxic activity against SK-MEL-2 human melanoma cell line, using sulforhodamine B (SRB) assay.; type: functional, cell-based; procedure, shortened: as §1
SK-OV-3 = assay: Cytotoxic activity against SKOV-3 human ovarian tumor cell line, using sulforhodamine B (SRB) assay.; type: functional, cell-based; procedure, shortened: as §1
HCT-15 = assay: Cytotoxic activity against HCT 15 human colon tumor cell line, using sulforhodamine B (SRB) assay.; type: functional, cell-based; procedure, shortened: as §1
OCI-AML2 [1] = assay: Cytotoxic activity against D100 daunorubicin (100 nM) resistant AML-2 cell line was determined; type: functional
OCI-AML2 [2] = assay: Cytotoxic activity against wild type AML-2 leukemia cell line was determined; type: functional
OCI-AML2 [3] = assay: Cytotoxic activity against DX-100: doxorubicin (100 ng/mL) resistant AML-2 cell line was determined; type: functional
[4] = target: T1, DNA topoisomerase 1 (Homo sapiens) (UniProt P11387); assay: Inhibitory activity against Topoisomerase I in supercoiled DNA unwinding assay method; Weak activity
T1 sequence (whole entry): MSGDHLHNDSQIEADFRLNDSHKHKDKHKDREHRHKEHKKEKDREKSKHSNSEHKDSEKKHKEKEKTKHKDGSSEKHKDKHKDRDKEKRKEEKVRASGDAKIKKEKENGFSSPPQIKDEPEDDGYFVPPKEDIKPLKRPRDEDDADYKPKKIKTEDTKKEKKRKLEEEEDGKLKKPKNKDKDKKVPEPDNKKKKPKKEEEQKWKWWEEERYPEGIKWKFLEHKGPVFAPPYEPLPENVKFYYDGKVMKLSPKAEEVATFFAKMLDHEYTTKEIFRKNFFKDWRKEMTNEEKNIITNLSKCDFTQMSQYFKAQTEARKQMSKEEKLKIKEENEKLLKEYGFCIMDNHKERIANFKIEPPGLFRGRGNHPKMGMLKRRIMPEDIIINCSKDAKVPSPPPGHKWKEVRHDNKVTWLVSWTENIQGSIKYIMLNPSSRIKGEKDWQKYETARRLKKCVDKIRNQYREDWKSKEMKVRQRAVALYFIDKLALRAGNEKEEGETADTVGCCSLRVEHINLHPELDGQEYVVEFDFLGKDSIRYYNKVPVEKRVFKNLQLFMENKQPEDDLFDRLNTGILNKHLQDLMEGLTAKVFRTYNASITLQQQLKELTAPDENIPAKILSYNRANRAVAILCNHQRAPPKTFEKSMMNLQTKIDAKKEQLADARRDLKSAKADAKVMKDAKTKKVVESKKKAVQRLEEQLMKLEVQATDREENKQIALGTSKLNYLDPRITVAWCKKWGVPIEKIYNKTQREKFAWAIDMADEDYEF

[5] = target: T1, DNA topoisomerase 1 (Homo sapiens); assay: Inhibitory activity against Topoisomerase I was determined by the supercoiled DNA unwinding assay method; Greater activity than Camptothecin

Row | Compound | Activity [4] | Activity [5] | IC50 (A549) [µM] | IC50 (SK-MEL-2) [µM] | IC50 (SK-OV-3) [µM] | IC50 (HCT-15) [µM] | Activity (OCI-AML2 [1]) [µg/mL] | Cytotoxicity (OCI-AML2 [2]) [µg/mL] | Cytotoxicity (OCI-AML2 [3]) [µg/mL] | Cytotoxicity (OCI-AML2 [1]) [µg/mL]
1 | CCN1CCN(c2nc(-c3ccccc3)cc3cc(C)ccc23)CC1 |  |  | 18.2 | 11.9 | 41.8 | 2.42 |  |  |  | 
2 | Cc1ccc2c(N)nc(-c3ccccc3C)cc2c1.Cl |  |  | 0.17 | 0.14 | 0.21 | 0.17 | 0.0027 | 0.0078 | 0.0056 | 
3 | Cc1ccccc1-c1cc2ccccc2c(N)n1 |  |  | 3.14 | 2.11 | 1.81 | 1.92 |  |  |  | 
4 | Nc1nc(-c2ccccc2)cc2ccccc12 |  |  | 2.73 | 1.48 | 2.03 | 1.87 |  |  |  | 
5 | N[C@H]1CC[C@H](Nc2nc(-c3ccccc3)cc3ccccc23)CC1 |  |  | 7.95 | 7.7 | 4.36 | 7.24 |  |  |  | 
6 | Cc1ccc(-c2cc3ccccc3c(N3CCCN(C)CC3)n2)cc1 |  |  | 1.22 | 6.18 | 9.34 | 7.84 |  |  |  | 
7 | Cc1ccc2c(NCc3ccccc3)nc(-c3ccccc3)cc2c1 |  |  | 122 | 94.4 | 156 | 64.2 |  |  |  | 
8 | Cc1ccc2c(N3CCCN(C)CC3)nc(-c3ccccc3C)cc2c1 |  |  | 0.44 | 0.99 | 0.7 | 1.2 |  |  |  | 
9 | COc1cccc2c1C(=O)c1c(O)c3c(c(O)c1C2=O)C[C@@](O)(C(C)=O)C[C@@H]3O[C@H]1C[C@H](N)[C@H](O)[C@H](C)O1 [DAUNORUBICIN] |  |  |  |  |  |  |  | 0.001 | 0.43 | 0.52
10 | CN1CCCN(c2nc(-c3ccc(Br)cc3)cc3ccccc23)CC1 |  |  | 6.04 | 4.12 | 3.85 | 5.26 |  |  |  | 
11 | COc1cccc2c1C(=O)c1c(O)c3c(c(O)c1C2=O)C[C@@](O)(C(=O)CO)C[C@@H]3O[C@H]1C[C@H](N)[C@H](O)[C@H](C)O1 [DOXORUBICIN] |  |  |  | 4.78 | 1.17 | 1.67 |  | 0.01 | 3.2 | 1.93
12 | CN1CCCN(c2nc(-c3ccc(Cl)cc3)cc3ccccc23)CC1 |  |  | 11.8 | 8.55 | 20 | 9.78 |  |  |  | 
13 | CN1CCCN(c2nc(-c3ccccc3)cc3ccccc23)CC1 |  | Greater activity than Camptothecin | 10.8 | 8.38 | 17 | 11.1 |  |  |  | 
14 | CN1CCN(c2nc(-c3ccccc3)cc3ccccc23)CC1 |  |  | 13.6 | 14.5 | 13.7 | 13.9 |  |  |  | 
15 | Cc1ccc(-c2cc3ccccc3c(NCc3ccccc3)n2)cc1 |  |  | 168 | 133 | 193 | 171 |  |  |  | 
16 | CCN1CCN(c2nc(-c3ccccc3C)cc3cc(C)ccc23)CC1 |  |  | 21 | 12.8 | 62 | 8.65 |  |  |  | 
17 | CCN1CCN(c2nc(-c3ccccc3)cc3ccccc23)CC1 | Weak activity |  | 55.4 | 95.7 | 68.9 | 7.22 |  |  |  | 
18 | CN1CCCN(c2nc(-c3cccc4ccccc34)cc3ccccc23)CC1 | Weak activity |  | 0.52 | 1.98 | 3.64 | 1.93 |  |  |  | 

Now from value to molecule, other results behind:

Row | Activity [4] | Activity [5] | Compound | IC50 (A549) [µM] | IC50 (SK-MEL-2) [µM] | IC50 (SK-OV-3) [µM] | IC50 (HCT-15) [µM] | Activity (OCI-AML2 [1]) [µg/mL] | Cytotoxicity (OCI-AML2 [2]) [µg/mL] | Cytotoxicity (OCI-AML2 [3]) [µg/mL] | Cytotoxicity (OCI-AML2 [1]) [µg/mL]
19 | Weak activity |  | Cc1cccc(-c2cc3ccccc3c(N3CCCN(C)CC3)n2)c1 | 8.57 | 8.85 | 8.22 | 9.2 |  |  |  | 
20 | Weak activity |  | CC(=O)N[C@H]1CC[C@H](Nc2nc(-c3ccccc3)cc3ccccc23)CC1 | 145 | 183 | 186 | 253 |  |  |  | 
21 |  | Greater activity than Camptothecin | Cc1ccc2c(NCCN)nc(-c3ccccc3)cc2c1 | > 300 | > 300 | > 300 | > 300 |  |  |  | 
22 | Weak activity |  | Cc1ccc2c(NCCN)nc(-c3ccccc3Cl)cc2c1 | > 300 | > 300 | > 300 | > 300 |  |  |  | 
23 | Weak activity |  | CCN1CCN(c2nc(-c3ccc(C)cc3)cc3cc(C)ccc23)CC1 | 26.9 | 14.4 | 63.4 | 8.07 |  |  |  | 
24 | Weak activity |  | Cc1cccc(-c2cc3ccccc3c(NCc3ccccc3)n2)c1 | 103 | 85 | 168 | 108 |  |  |  | 
25 | Weak activity |  | c1ccc(CNc2nc(-c3ccccc3)cc3ccccc23)cc1 | 177 | 83 | 102 | 87.4 |  |  |  | 
26 | Weak activity |  | Cc1ccc2c(NCCN)nc(-c3ccccc3C)cc2c1 | > 300 | > 300 | > 300 | > 300 |  |  |  | 
27 |  | Greater activity than Camptothecin | CCN1CCN(c2nc(-c3ccccc3Cl)cc3cc(C)ccc23)CC1 | 13.4 | 5.58 | 195 | 5.58 |  |  |  | 
28 | Weak activity |  | Cc1cccc(-c2cc3cc(C)ccc3c(NCc3ccccc3)n2)c1 | 171 | 88.7 | 146 | 111 |  |  |  | 
29 |  | Greater activity than Camptothecin | Cc1ccc(-c2cc3cc(C)ccc3c(NCCN)n2)cc1 | > 300 | > 300 | > 300 | > 300 |  |  |  | 
30 | Weak activity |  | Cc1ccccc1-c1cc2ccccc2c(N[C@H]2CC[C@H](N)CC2)n1 | 10.2 | 6.45 | 9.17 | 7.65 |  |  |  | 
